Columns and labels:
Cannabinoid receptor 1 [1] = target: T1, Cannabinoid receptor 1 (Homo sapiens, UniProt P21554); test: Displacement of [3H]SR141716A from human CB1 receptor expressed in CHO cells at 10 uM; assay type: cell-based
Summary of the method: (§1)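 Radioligand competition on membranes from CHO cells stably transfected with human CB1 or CB2. Radioligands at 1 nM: [3H]-SR141716A for hCB1, [3H]-CP-55,940 for hCB2. Compound screened at 10 µM. 40 µg membrane protein; Tris-HCl pH 7.4 buffer with MgCl2, EDTA, 0.5% BSA; 1 h at 30 °C. Filtered on PEI-treated GF/B filters and counted. Nonspecific binding with 10 µM HU-210. Result given as % displacement.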

[2] = target: Cannabinoid receptor 2 (Homo sapiens) (UniProt P34972); test: Displacement of [3H]CP-55940 from human CB2 receptor expressed in CHO cells at 10 uM; assay type: cell-based; summary of the method: as §1
Cannabinoid receptor 2 (Homo sapiens), sequence (P34972 whole entry): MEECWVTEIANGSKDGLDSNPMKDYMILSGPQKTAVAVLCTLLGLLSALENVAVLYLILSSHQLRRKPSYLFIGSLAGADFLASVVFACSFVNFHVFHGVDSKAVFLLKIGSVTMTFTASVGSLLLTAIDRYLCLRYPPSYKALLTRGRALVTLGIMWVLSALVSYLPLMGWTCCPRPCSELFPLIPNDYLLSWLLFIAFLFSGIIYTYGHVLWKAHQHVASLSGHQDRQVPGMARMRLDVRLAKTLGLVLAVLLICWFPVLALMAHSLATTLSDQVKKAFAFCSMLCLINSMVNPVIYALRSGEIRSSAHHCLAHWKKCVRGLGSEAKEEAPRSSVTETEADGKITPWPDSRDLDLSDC

Cannabinoid receptor 1 [3] = target: T1, Cannabinoid receptor 1
[4] = target: T2, Fatty-acid amide hydrolase 1 (Rattus norvegicus) (UniProt P97612); test: Inhibition of FAAH in rat brain homogenates at 10 uM; assay type: tissue-based
T2 sequence (whole entry): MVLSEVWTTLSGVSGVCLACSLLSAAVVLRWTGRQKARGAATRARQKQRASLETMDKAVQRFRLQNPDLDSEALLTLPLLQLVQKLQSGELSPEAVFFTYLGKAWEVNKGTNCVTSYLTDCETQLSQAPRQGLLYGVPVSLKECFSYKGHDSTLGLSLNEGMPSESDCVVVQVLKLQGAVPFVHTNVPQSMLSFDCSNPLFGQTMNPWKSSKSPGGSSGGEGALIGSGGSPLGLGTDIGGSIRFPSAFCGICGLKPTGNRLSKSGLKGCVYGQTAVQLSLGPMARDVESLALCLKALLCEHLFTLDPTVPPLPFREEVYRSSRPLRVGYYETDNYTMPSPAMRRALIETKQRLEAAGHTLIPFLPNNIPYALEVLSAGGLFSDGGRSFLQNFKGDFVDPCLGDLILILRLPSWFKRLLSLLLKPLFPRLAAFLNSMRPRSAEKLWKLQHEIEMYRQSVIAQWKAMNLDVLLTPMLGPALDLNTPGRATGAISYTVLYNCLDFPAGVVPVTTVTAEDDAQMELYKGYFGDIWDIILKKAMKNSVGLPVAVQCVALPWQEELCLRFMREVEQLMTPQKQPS
Summary of the method: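 FAAH activity in adult rat brain membranes, prepared by homogenization in HEPES pH 7.0 and repeated centrifugation at 36 000 g. Compound at 10 µM incubated with [3H]-anandamide (2 µM final) in Tris-HCl pH 7.6, EDTA, 0.1% BSA for 10 min at 37 °C. Stopped on ice with chloroform/methanol; radioactivity in the aqueous methanol phase counted. Blanks without homogenate.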

Cannabinoid receptor 1 [5] = target: Cannabinoid receptor 1 (Rattus norvegicus, UniProt P20272); test: Displacement of [3H]SR141716A from CB1 receptor in rat cerebellum; assay type: tissue-based
Cannabinoid receptor 1 (Rattus norvegicus, UniProt P20272), sequence (P20272 whole entry): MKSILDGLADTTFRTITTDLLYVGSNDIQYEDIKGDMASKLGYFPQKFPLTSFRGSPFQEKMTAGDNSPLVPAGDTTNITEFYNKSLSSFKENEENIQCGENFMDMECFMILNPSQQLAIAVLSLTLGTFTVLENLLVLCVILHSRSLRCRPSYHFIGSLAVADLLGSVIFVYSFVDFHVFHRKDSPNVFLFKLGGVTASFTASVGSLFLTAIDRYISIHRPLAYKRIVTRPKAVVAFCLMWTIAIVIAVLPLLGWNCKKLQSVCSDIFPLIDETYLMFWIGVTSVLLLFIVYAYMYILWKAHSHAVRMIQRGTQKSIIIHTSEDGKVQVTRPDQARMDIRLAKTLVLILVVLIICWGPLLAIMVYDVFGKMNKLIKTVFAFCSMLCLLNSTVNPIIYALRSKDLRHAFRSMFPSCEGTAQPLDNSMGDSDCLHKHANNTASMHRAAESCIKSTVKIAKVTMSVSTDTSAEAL
Summary of the method: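 40 µg protein; Tris-HCl pH 7.4 buffer with 0.5% BSA; 1 h at 30 °C. Compound at varying concentrations; nonspecific binding with 10 µM HU-210. IC50 by nonlinear regression, converted to Ki by Cheng-Prusoff. Mean ± SEM of at least four experiments in duplicate.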

[6] = target: Cannabinoid receptor 1 (Rattus norvegicus) (UniProt P20272); test: Potency at rat CB1 receptor in a [35S]GTPgammaS functional assay at 10 uM; conditions: filed as antagonist
Cannabinoid receptor 1 (Rattus norvegicus), sequence (P20272 whole entry): as above
Summary of the method: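 [35S]-GTPγS binding in rat cerebellum homogenate, 40 µg protein. Buffer: Tris-HCl pH 7.4 with 100 mM NaCl, 0.1% BSA and 20 µM GDP. Compound at 10 µM; 0.05 nM [35S]-GTPγS final; 1 h at 30 °C. Filtered on GF/B and counted. Nonspecific binding with 100 µM Gpp(NH)p. Mean ± SEM of at least three experiments in duplicate.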

Cannabinoid receptor 1 [7] = target: T1, Cannabinoid receptor 1; test: Potency at human CB1 receptor in a [35S]GTP-gamma-S functional assay

T1 sequence (P21554 whole entry): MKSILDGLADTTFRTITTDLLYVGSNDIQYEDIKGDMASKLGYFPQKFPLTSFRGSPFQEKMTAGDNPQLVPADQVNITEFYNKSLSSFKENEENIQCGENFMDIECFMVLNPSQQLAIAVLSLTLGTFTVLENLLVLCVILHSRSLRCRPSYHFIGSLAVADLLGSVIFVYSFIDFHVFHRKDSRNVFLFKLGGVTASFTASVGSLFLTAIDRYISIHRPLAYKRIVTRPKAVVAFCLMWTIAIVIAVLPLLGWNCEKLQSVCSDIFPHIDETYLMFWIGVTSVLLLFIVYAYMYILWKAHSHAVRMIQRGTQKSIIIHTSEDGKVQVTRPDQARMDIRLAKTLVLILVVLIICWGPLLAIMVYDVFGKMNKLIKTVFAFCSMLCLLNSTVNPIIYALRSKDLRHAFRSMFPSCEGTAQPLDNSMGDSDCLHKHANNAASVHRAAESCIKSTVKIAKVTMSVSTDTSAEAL

SMILES	Activity (Cannabinoid receptor 1 [1]) [%]	Activity [2] [%]	Ki (Cannabinoid receptor 1 [3]) [nM]	inhibition [4] [%]	Ki (Cannabinoid receptor 1 [5]) [nM]	Activity [6]	EC50 (Cannabinoid receptor 1 [7]) [nM]
O=C1NC(=O)N(c2ccc(Br)cc2)C1c1ccc(Br)cc1 (stereo not given)	< 15	< 10	–	–	–	–	–
COc1ccc(N2C(=O)C(c3ccccc3)N(c3ccc(OC)cc3)C2=S)cc1 (stereo not given)	65.6	< 20	7030	< 10	–	–	–
CCCCCN1C(=O)C(c2ccccc2)N(c2ccccc2)C1=O (stereo not given)	41.1	< 10	–	–	–	–	–
O=C1C(c2ccc(Cl)cc2)N(c2cccc(Cl)c2)C(=O)N1c1cccc(Cl)c1 (stereo not given)	67.4	24.8	3310	< 10	–	–	–
O=C1C(c2ccc(Br)cc2)N(c2ccccc2)C(=O)N1c1ccccc1 (stereo not given)	75.4	< 15	4030	14.5	–	–	–
O=C1C(c2ccc(Br)cc2)N(c2ccc(Cl)cc2)C(=O)N1c1ccc(Cl)cc1 (stereo not given)	79.1	< 20	905	15.4	1740	Antagonist	1230
O=C1NC(=O)N(c2ccc(Cl)cc2)C1c1ccccc1 (stereo not given)	< 15	< 10	–	–	–	–	–
O=C1C(c2ccccc2)N(c2ccc(Cl)cc2)C(=O)N1c1ccc(Cl)cc1 (stereo not given)	101	21.6	353	< 10	247	Antagonist	309
O=C1NC(=O)N(c2ccc(Cl)cc2)C1c1ccc(Br)cc1 (stereo not given)	< 15	< 10	–	–	–	–	–
O=C1C(c2ccccc2)N(c2ccccc2)C(=O)N1c1ccccc1 (stereo not given)	57.1	< 10	6300	< 10	–	–	–
O=C1C(c2ccccc2)N(c2ccc(Cl)cc2)C(=S)N1c1ccc(Cl)cc1 (stereo not given)	93.7	< 10	2160	11.4	–	–	2100
O=C1NC(=O)N(c2ccc(Br)cc2)C1c1ccccc1 (stereo not given)	25.2	< 10	–	–	–	–	–
O=C1C(c2ccccc2)N(c2cccc(Cl)c2)C(=O)N1c1cccc(Cl)c1 (stereo not given)	76	32.1	2110	< 10	–	–	936
CCCCCCCN1C(=O)C(c2ccccc2)N(c2ccccc2)C1=O (stereo not given)	–	< 10	–	–	–	–	–
O=C1NC(=S)N(c2ccccc2)C1c1ccccc1 (stereo not given)	< 10	< 10	–	–	–	–	–
CCCCCC(=O)N1C(=O)C(c2ccccc2)N(c2ccccc2)C1=O (stereo not given)	< 10	< 10	–	–	–	–	–
O=C(c1ccccc1)N1C(=O)C(c2ccccc2)N(c2ccccc2)C1=O (stereo not given)	< 10	< 10	–	–	–	–	–

SMILES	Activity (Cannabinoid receptor 1 [1]) [%]	Activity [2] [%]	Ki (Cannabinoid receptor 1 [3]) [nM]	inhibition [4] [%]	Ki (Cannabinoid receptor 1 [5]) [nM]	Activity [6]	EC50 (Cannabinoid receptor 1 [7]) [nM]
O=C1NC(=O)N(c2ccc(I)cc2)C1c1ccccc1 (stereo not given)	< 20	< 10	–	–	–	–	–
O=C1C(c2ccc(Cl)cc2)N(c2ccccc2)C(=O)N1c1ccccc1 (stereo not given)	60.2	< 15	6660	13.7	–	–	–
O=C1C(c2ccc(Br)cc2)N(c2ccccc2)C(=S)N1c1ccccc1 (stereo not given)	85.1	< 10	6310	19.1	–	–	–
O=C1C(c2ccccc2)N(c2ccc(Br)cc2)C(=S)N1c1ccc(Br)cc1 (stereo not given)	100	< 15	1450	< 10	–	–	1620
O=C1C(c2ccccc2)N(C2CCCCC2)C(=O)N1C1CCCCC1 (stereo not given)	25	–	–	–	–	–	–
O=C1C(c2ccccc2)N(c2ccc(Cl)c(Cl)c2)C(=S)N1c1ccc(Cl)c(Cl)c1 (stereo not given)	78.7	< 10	2000	22.9	–	–	–
O=C1C(c2ccccc2)N(c2ccccc2)C(=S)N1c1ccccc1 (stereo not given)	61.7	< 10	> 8000	11.8	–	–	–
O=C1C(c2ccc(Cl)cc2)N(c2ccc(Cl)cc2)C(=O)N1c1ccc(Cl)cc1 (stereo not given)	71.6	28.1	1880	< 10	2620	Antagonist	1110
O=C1NC(=O)N(c2ccccc2)C1c1ccc(Br)cc1 (stereo not given)	< 15	< 10	–	–	–	–	–
CCCCCCC(C)(C)c1cc(O)c2c(c1)OC(C)(C)[C@@H]1CC=C(CO)C[C@@H]21	–	–	18.6	–	2.75	–	0.6
COc1ccc(N2C(=O)C(c3ccccc3)N(c3ccc(OC)cc3)C2=O)cc1 (stereo not given)	57.8	31.4	6460	< 10	–	–	–
O=C1C(c2ccccc2)N(c2ccc(O)cc2)C(=S)N1c1ccc(O)cc1 (stereo not given)	< 20	< 10	–	31.5	–	–	–
COc1ccc(N2C(=O)NC(=O)C2c2ccccc2)cc1 (stereo not given)	< 10	< 10	–	–	–	–	–
O=C1C(c2ccccc2)N(c2cccc(I)c2)C(=S)N1c1cccc(I)c1 (stereo not given)	81.2	< 15	692	17.4	–	–	461
O=C1NC(=O)N(c2ccccc2)C1c1ccccc1 (stereo not given)	< 10	< 10	–	–	–	–	–
Cc1ccc(N2C(=O)C(c3ccccc3)N(c3ccc(C)cc3)C2=S)cc1 (stereo not given)	80.1	< 20	4970	< 10	–	–	–
O=C1C(c2ccccc2)N(c2ccc(Br)cc2)C(=O)N1c1ccc(Br)cc1 (stereo not given)	102	35.6	243	< 10	311	Antagonist	195

Reference: ChEMBL document CHEMBL1148623, “Synthesis and activity of 1,3,5-triphenylimidazolidine-2,4-diones and 1,3,5-triphenyl-2-thioxoimidazolidin-4-ones: characterization of new CB1 cannabinoid receptor inverse agonists/antagonists” (J Med Chem, 2006)
